Source: ChEMBL document CHEMBL1132377 (J Med Chem, 1999)
≈ marks a conversion by molar mass, not a printed value.

Columns and labels:
[1] = target: T1, Peptidyl-prolyl cis-trans isomerase FKBP1A (Homo sapiens, UniProt P62942); experiment: Compound was evaluated for its inhibitory effect on human FK506 binding protein 12 by means of protease-coupled PPIase assay
How it was run: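 Recombinant hFKBP12 (14 nM) preincubated ≥5 min with effectors (0.01–200 μM, diluted from DMSO stocks, organic solvent usually below 0.1% v/v) in 35 mM HEPES pH 7.8. Reaction started with Suc-Ala-Phe-Pro-Phe-pNA (24.0 μM); α-chymotrypsin (410 μg/mL) as isomer-specific protease; 4-nitroaniline release read at 390 nm, 10 °C. First-order k_enz derived; IC50 from concentration dependence; mean ± SD of three determinations.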

K562 = experiment: Cytotoxicity against […] leukemic cell line, by means of standard proliferation assay; type: functional, cell-based; conditions: Homo sapiens
L929 = experiment: Cytotoxicity against mouse L-929 fibroblast cell line, by means of standard proliferation assay; type: functional, cell-based
Rattus norvegicus [2] = experiment: Weight difference between EDL muscles of axotomized left hind limbs and corresponding right controls 10 weeks (dose=1 mg/kg); type: functional, Muscle tissue
How it was run: (§1)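 Sciatic nerve of left hind leg lesioned (neurotomy) in 4-month-old female HAN:Wist rats under intramuscular Rompun (16 mg/kg)/Ketavet (125 mg/kg) anesthesia. Functional recovery scored from walking behavior. EDL muscle weights of the lesioned left limb and the unlesioned right limb compared, with weights related to protein concentration. Weight differences expressed as percentages relative to placebo; mean ± SD of n animals.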

Rattus norvegicus [3] = experiment: Effect on Axonal Regeneration following sciatic nerve neurotomy at a dose of 1 mg/kg after 10 weeks; type: functional; how it was run: as §1
Rattus norvegicus [4] = experiment: Effect on Axonal Regeneration following sciatic nerve neurotomy at a dose of 30 mg/kg after 10 weeks; type: functional
How it was run: (§2)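 Left sciatic nerve cut (neurotomy) in 4-month-old female HAN:Wist rats under intramuscular Rompun/Ketavet anaesthesia. A single 30 mg/kg dose was applied at the lesion site. Walking behaviour was scored up to 8 or 10 weeks after surgery. Values are % increase in rate of functional recovery versus placebo-treated rats, given as mean ± SD of n animals.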

Rattus norvegicus [5] = experiment: Weight difference between EDL muscles of axotomized left hind limbs and corresponding right controls 8 weeks (dose=30 mg/kg); type: functional, Muscle tissue
How it was run: (§3)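 Female HAN:Wist rats (4 months old) underwent left sciatic neurotomy with 30 mg/kg given locally at the lesion. EDL muscles were taken at 8 or 10 weeks and weighed relative to protein concentration. The % weight difference, lesioned left versus intact right limb, was expressed relative to placebo controls. Values are mean ± SD of n animals.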

Rattus norvegicus [6] = experiment: Effect on Axonal Regeneration following sciatic nerve neurotomy at a dose of 30 mg/kg after 8 weeks; type: functional; how it was run: as §2
Rattus norvegicus [7] = experiment: Weight difference between EDL muscles of axotomized left hind limbs and corresponding right controls 10 weeks (dose=30 mg/kg); type: functional, Muscle tissue; how it was run: as §3
[8] = Inhibition constant(Ki) for inhibition of PPIase activity of Escherichia coli FK506 binding protein 26 (Conc=1 uM) of FKBPs family
How it was run: (§4)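 Protease-coupled PPIase assay with α-chymotrypsin 410 μg/mL and Suc-Ala-Phe-Pro-Phe-pNA 24.0 μM. Enzyme was preincubated at least 5 min with inhibitor (0.01–200 μM) in 35 mM HEPES pH 7.8, DMSO usually below 0.1%. 4-Nitroaniline release was read at 390 nm, 10 °C, and first-order k_enz derived. Ki came from nonlinear competitive-inhibition fit; mean ± SD of three.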

[9] = target: Peptidyl-prolyl cis-trans isomerase NIMA-interacting 1 (Homo sapiens, UniProt Q13526); experiment: Inhibition constant(Ki) for inhibition of PPIase activity of human Peptidyl-prolyl cis-trans isomerase NIMA-interacting 1 (Conc=4 nM) of Parvulins family
Chain of Peptidyl-prolyl cis-trans isomerase NIMA-interacting 1 (Q13526 whole entry): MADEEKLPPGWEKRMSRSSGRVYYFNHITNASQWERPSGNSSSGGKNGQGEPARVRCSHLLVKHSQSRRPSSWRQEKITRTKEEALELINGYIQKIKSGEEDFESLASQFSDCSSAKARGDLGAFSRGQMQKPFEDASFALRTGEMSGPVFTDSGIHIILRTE
How it was run: (§5)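 PPIase assay coupled to trypsin 210 μg/mL, using Suc-Ala-Phe-Pro-Arg-pNA 34.0 μM (SlyD) or Ac-Ala-Ala-Ser(P)-Pro-Arg-pNA 26.0 μM (hPin1). Enzyme was preincubated at least 5 min with inhibitor (0.01–200 μM) in 35 mM HEPES pH 7.8. Absorbance at 390 nm was followed at 10 °C, and first-order catalytic rate constants were fitted to a competitive model.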

[10] = Inhibition constant(Ki) for inhibition of PPIase activity of Escherichia coli trigger factor (Conc=12 nM) of FKBPs family; how it was run: as §4
[11] = Inhibition constant(Ki) for inhibition of PPIase activity of Escherichia coli SlyD (Conc=2 uM) of FKBPs family; how it was run: as §5
[12] = target: T1, Peptidyl-prolyl cis-trans isomerase FKBP1A; experiment: Inhibition constant(Ki) for inhibition of PPIase activity of human FK506 binding protein 12 (Conc=14 nM) of FKBPs family; how it was run: as §4
[13] = Inhibition constant(Ki) for inhibition of PPIase activity of human Cyclophilin 18 (Conc=2 nM)
How it was run: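 hCyp18 was expressed recombinantly in E. coli and assayed for PPIase activity with α-chymotrypsin 410 μg/mL and Suc-Ala-Phe-Pro-Phe-pNA 24.0 μM. It was preincubated at least 5 min with 0.01–200 μM inhibitor in 35 mM HEPES pH 7.8. 4-Nitroaniline was monitored at 390 nm, 10 °C, and constants were obtained by competitive nonlinear fit.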

[14] = Inhibition constant(Ki) for inhibition of PPIase activity of Escherichia coli parvulin (Conc=6 nM) of Parvulins sfamily

T1 sequence (P62942 whole entry): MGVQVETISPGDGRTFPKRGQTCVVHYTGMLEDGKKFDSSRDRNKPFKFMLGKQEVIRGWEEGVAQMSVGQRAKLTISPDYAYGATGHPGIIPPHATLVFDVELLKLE

SMILES	IC50 [1]	IC50 (K562)	IC50 (L929)	further results
CCOC(=O)CCCN1C(=O)CC(C[C@@H](O)[C@@H]2C[C@@H](C)C[C@H](C)C2=O)CC1=O	22.3 µM	109 µg/mL (≈ 276 µM)	145 µg/mL (≈ 366 µM)	
C=CC[C@@H]1/C=C(\C)C[C@H](C)C[C@H](OC)[C@H]2O[C@@](O)(C(=O)C(=O)N3CCCC[C@H]3C(=O)O[C@H](/C(C)=C/[C@@H]3CC[C@@H](O)[C@H](OC)C3)[C@H](C)[C@@H](O)CC1=O)[C@H](C)C[C@@H]2OC [TACROLIMUS ANHYDROUS]				Weight difference (Rattus norvegicus [2]): 18%; Walking behaviour (Rattus norvegicus [3]): 100%
C[C@@H]1C[C@@H]([C@H](O)CC2CC(=O)NC(=O)C2)/C(=N\O)[C@@H](C)C1	177 µM	116 µg/mL (≈ 393 µM)	86.9 µg/mL (≈ 293 µM)	
CCOC(=O)CN1C(=O)CC(C[C@@H](O)[C@@H]2C[C@@H](C)C[C@H](C)C2=O)CC1=O	4.4 µM	64.9 µg/mL (≈ 177 µM)	76.7 µg/mL (≈ 209 µM)	Walking behaviour (Rattus norvegicus [4]): 14%; Weight difference (Rattus norvegicus [5]): 20%; Walking behaviour (Rattus norvegicus [6]): 46%; Weight difference (Rattus norvegicus [7]): 13%
CCOC(=O)CN1C(=O)CC(C[C@@H](OC(=O)NC23C[C@H]4C[C@@H](C2)C[C@@H](C3)C4)[C@@H]2C[C@@H](C)C[C@H](C)C2=O)CC1=O	> 200 µM			
C[C@@H]1C[C@@H]([C@H](O)CC2CC(=O)N(Cc3ccc(C#N)cc3)C(=O)C2)C(=O)[C@@H](C)C1	68.2 µM	0.8 µg/mL (≈ 2.02 µM)	1.4 µg/mL (≈ 3.53 µM)	
C[C@@H]1C[C@@H]([C@H](O)CC2CC(=O)N(C)C(=O)C2)C(=O)[C@@H](C)C1	124 µM	133 µg/mL (≈ 449 µM)	> 200 µg/mL	
CC(=O)O[C@H](CC1CC(=O)NC(=O)C1)[C@@H]1C[C@@H](C)C[C@H](C)C1=O	> 200 µM	1.1 µg/mL (≈ 3.4 µM)	9.3 µg/mL (≈ 28.8 µM)	
C[C@@H]1C[C@@H]([C@H](O)CC2CC(=O)N(Cc3ccccc3)C(=O)C2)C(=O)[C@@H](C)C1	117 µM	81.6 µg/mL (≈ 220 µM)	135 µg/mL (≈ 364 µM)	
C[C@@H]1C[C@@H]([C@H](O)CC2CC(=O)N(CC(N)=O)C(=O)C2)C(=O)[C@@H](C)C1	21.6 µM	4.6 µg/mL (≈ 13.6 µM)	5.3 µg/mL (≈ 15.7 µM)	
C[C@@H]1C[C@@H]([C@H](O)CC2CC(=O)NC(=O)C2)C(=O)[C@@H](C)C1 [CYCLOHEXIMIDE]	3.6 µM	< 0.39 µg/mL	< 0.39 µg/mL	Ki [8]: 10.3 µM; Ki [9]: > 200 µM; Ki [10]: > 200 µM; Ki [11]: > 200 µM; Ki [12]: 3.4 µM; Ki [13]: > 200 µM; Ki [14]: 187 µM
